Tests used:
[1] = target: Activin receptor type-1B (Homo sapiens) (UniProt P36896); assay: Inhibition of ALK4 at 1 uM
[2] = target: Aurora kinase B (Homo sapiens, UniProt Q96GD4, E161T); assay: Inhibition of N-terminal flag-tagged Aurora B E161T mutant expressed in Escherichia coli BL21-DE3
[3] = target: Tyrosine-protein kinase receptor UFO (Homo sapiens) (UniProt P30530); assay: Inhibition of Axl at 1 uM
[4] = target: Dual specificity mitogen-activated protein kinase kinase 1 (Homo sapiens) (UniProt Q02750); assay: Inhibition of MEK1 at 1 uM
[5] = target: Cytoplasmic tyrosine-protein kinase BMX (Homo sapiens) (UniProt P51813); assay: Inhibition of BMX at 1 uM
[6] = target: Serine/threonine-protein kinase Sgk1 (Homo sapiens) (UniProt O00141); assay: Inhibition of SGK1 at 1 uM
[7] = target: Serine/threonine-protein kinase Nek4 (Homo sapiens) (UniProt P51957); assay: Inhibition of NEK4 at 1 uM
[8] = target: T1, Aurora kinase B (Homo sapiens, UniProt Q96GD4); assay: Inhibition of N-terminal flag-tagged Aurora B expressed in Escherichia coli BL21-DE3 by ELISA
[9] = target: Fibroblast growth factor receptor 1 (Homo sapiens) (UniProt P11362); assay: Inhibition of FGFR1 at 1 uM
[10] = tested on: HCT-116; assay: Antiproliferative activity against human HCT116 cells after 4 days by celltiter assay; format: functional, cell-based; details: HCT-116, 96 h
[11] = target: Mitogen-activated protein kinase 14 (Homo sapiens) (UniProt Q16539); assay: Inhibition of P38alpha at 1 uM
[12] = target: Serine/threonine-protein kinase Nek9 (Homo sapiens) (UniProt Q8TD19); assay: Inhibition of NEK9 at 1 uM
[13] = target: T1, Aurora kinase B; assay: Inhibition of Aurora B in human HT29 cells assessed as complete loss of phospho-histone H3 staining by immunofluorescence assay; format: cell-based, HT-29
In short: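 Immunofluorescence for phospho-S10 histone H3 in HCT116 or HT29 cells, scored visually. Value taken as the lowest inhibitor concentration giving complete loss of staining, so it lies above the IC50. Units µM.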

[14] = target: G protein-coupled receptor kinase 4 (Homo sapiens) (UniProt P32298); assay: Inhibition of GRK4 at 1 uM
[15] = target: Insulin receptor (Homo sapiens) (UniProt P06213); assay: Inhibition of INSR at 1 uM
[16] = target: Tyrosine-protein kinase ABL1 (Homo sapiens) (UniProt P00519); assay: Inhibition of ABL1 at 1 uM
[17] = target: Epidermal growth factor receptor (Homo sapiens) (UniProt P00533); assay: Inhibition of ErbB1 at 1 uM
[18] = target: Casein kinase I isoform delta (Homo sapiens) (UniProt P48730); assay: Inhibition of CK1delta at 1 uM
[19] = target: Tyrosine-protein kinase BTK (Homo sapiens) (UniProt Q06187); assay: Inhibition of BTK at 1 uM
[20] = target: Serine/threonine-protein kinase mTOR (Homo sapiens) (UniProt P42345); assay: Inhibition of mTOR at 1 uM
[21] = target: Eukaryotic elongation factor 2 kinase (Homo sapiens) (UniProt O00418); assay: Inhibition of EEF2K at 1 uM
[22] = target: Phosphorylase b kinase gamma catalytic chain, skeletal muscle/heart isoform (Homo sapiens) (UniProt Q16816); assay: Inhibition of PHKG1 at 1 uM
[23] = tested on: HT-29; assay: Antiproliferative activity against human HT-29 cells after 4 days by celltiter assay; format: functional, cell-based; details: HT-29, 96 h
[24] = target: Dual specificity protein kinase CLK1 (Homo sapiens) (UniProt P49759); assay: Inhibition of CLK1 at 1 uM
[25] = target: Serine/threonine-protein kinase Chk2 (Homo sapiens) (UniProt O96017); assay: Inhibition of CHK2 at 1 uM
[26] = target: Serine/threonine-protein kinase PLK1 (Homo sapiens) (UniProt P53350); assay: Inhibition of PLK1 at 1 uM
[27] = target: T1, Aurora kinase B; assay: Inhibition of Aurora B at 1 uM
[28] = target: MAP kinase-activated protein kinase 2 (Homo sapiens) (UniProt P49137); assay: Inhibition of MAPKAPK2 at 1 uM
[29] = target: Receptor tyrosine-protein kinase erbB-2 (Homo sapiens) (UniProt P04626); assay: Inhibition of HER2 at 1 uM
[30] = target: Cyclin-dependent kinase 1/cyclin B1 (Homo sapiens) (UniProt P06493+P14635); assay: Inhibition of CDK1/cyclin B at 1 uM

T1 sequence (Q96GD4 whole entry): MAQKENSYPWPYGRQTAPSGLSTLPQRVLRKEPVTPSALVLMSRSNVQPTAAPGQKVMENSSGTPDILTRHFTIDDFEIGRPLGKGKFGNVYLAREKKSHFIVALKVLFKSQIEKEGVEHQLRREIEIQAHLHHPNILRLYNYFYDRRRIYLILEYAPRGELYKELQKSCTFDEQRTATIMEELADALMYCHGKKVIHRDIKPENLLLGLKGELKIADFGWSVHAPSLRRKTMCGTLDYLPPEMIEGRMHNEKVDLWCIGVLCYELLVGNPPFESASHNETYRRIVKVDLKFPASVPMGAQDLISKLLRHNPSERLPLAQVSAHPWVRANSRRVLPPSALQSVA
Sequence of Serine/threonine-protein kinase PLK1 (Homo sapiens) (P53350 whole entry): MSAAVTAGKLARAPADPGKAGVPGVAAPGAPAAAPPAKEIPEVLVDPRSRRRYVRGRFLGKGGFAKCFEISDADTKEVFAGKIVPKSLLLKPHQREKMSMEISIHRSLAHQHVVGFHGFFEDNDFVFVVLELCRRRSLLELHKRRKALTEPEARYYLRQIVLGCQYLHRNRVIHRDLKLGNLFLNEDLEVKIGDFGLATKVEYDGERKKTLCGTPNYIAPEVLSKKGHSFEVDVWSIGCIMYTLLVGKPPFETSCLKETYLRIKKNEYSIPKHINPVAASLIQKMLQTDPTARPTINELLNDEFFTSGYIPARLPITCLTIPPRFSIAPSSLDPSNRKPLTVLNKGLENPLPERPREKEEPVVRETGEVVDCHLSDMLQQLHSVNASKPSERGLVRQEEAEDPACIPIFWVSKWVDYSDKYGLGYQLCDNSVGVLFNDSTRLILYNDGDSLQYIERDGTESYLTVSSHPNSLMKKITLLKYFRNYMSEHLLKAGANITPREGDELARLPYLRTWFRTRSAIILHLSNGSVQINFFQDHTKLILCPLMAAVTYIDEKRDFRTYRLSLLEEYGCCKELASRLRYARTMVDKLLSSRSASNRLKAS
Sequence of Eukaryotic elongation factor 2 kinase (Homo sapiens) (O00418 whole entry, canonical isoform): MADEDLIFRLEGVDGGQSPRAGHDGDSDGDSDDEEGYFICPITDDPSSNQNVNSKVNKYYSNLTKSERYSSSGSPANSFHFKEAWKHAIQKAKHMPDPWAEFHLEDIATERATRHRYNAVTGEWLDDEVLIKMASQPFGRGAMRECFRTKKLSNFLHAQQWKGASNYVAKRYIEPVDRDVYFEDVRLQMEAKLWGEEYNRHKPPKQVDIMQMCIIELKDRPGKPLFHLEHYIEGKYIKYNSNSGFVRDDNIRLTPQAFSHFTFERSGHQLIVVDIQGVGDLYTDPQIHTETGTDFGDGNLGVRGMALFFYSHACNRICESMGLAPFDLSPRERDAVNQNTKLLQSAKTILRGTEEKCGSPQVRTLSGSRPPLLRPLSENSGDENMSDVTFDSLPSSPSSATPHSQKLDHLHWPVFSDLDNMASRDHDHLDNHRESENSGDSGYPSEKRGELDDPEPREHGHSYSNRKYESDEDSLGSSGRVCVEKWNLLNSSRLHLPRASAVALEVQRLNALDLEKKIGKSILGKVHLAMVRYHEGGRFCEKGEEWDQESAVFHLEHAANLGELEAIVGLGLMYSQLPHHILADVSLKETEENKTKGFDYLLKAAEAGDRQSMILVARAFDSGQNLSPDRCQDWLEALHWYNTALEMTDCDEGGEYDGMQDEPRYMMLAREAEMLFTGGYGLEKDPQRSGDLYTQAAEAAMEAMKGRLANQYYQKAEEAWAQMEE
Sequence of Serine/threonine-protein kinase Chk2 (Homo sapiens) (O96017 whole entry): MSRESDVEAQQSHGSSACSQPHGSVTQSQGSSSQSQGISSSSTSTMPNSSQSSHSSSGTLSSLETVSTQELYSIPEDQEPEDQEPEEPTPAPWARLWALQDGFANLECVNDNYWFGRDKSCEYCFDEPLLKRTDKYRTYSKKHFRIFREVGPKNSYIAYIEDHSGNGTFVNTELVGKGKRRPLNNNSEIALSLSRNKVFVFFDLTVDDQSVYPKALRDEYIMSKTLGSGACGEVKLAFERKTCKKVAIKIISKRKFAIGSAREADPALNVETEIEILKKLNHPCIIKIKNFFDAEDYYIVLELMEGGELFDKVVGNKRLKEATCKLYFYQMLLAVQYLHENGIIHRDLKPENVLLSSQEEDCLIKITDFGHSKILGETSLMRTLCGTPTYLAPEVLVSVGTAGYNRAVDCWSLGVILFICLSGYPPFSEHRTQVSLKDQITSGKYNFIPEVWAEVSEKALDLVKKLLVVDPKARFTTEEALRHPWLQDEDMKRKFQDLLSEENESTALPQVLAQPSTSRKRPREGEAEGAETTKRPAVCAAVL
Sequence of Mitogen-activated protein kinase 14 (Homo sapiens) (Q16539 whole entry): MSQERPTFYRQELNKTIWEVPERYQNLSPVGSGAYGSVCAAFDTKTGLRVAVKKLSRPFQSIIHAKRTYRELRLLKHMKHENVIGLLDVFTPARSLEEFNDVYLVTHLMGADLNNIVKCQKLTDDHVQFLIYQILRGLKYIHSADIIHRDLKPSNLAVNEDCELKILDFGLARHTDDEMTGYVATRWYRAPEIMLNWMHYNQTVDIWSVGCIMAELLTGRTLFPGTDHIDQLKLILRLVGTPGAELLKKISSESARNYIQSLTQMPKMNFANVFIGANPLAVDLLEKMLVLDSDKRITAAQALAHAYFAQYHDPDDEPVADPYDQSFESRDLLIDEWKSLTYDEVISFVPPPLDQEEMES
Sequence of Tyrosine-protein kinase BTK (Homo sapiens) (Q06187 whole entry): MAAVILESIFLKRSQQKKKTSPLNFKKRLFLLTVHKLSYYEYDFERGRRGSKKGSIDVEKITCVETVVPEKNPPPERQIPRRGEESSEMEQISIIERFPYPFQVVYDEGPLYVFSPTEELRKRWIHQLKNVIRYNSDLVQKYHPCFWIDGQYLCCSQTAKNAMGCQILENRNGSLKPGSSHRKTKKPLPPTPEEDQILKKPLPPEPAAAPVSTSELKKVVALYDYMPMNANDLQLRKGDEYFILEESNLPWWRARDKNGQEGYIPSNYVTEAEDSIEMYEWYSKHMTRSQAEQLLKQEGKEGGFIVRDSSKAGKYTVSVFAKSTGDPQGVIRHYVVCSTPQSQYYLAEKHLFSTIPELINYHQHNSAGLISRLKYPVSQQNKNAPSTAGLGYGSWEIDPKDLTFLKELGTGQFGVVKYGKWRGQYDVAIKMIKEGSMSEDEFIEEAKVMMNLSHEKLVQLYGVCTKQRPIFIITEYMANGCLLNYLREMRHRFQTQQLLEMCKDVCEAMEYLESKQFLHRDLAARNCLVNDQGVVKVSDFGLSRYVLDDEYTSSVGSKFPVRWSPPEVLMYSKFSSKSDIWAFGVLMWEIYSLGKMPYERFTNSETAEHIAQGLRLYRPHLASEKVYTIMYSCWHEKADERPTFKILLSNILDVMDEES
Sequence of G protein-coupled receptor kinase 4 (Homo sapiens) (P32298 whole entry, looked up): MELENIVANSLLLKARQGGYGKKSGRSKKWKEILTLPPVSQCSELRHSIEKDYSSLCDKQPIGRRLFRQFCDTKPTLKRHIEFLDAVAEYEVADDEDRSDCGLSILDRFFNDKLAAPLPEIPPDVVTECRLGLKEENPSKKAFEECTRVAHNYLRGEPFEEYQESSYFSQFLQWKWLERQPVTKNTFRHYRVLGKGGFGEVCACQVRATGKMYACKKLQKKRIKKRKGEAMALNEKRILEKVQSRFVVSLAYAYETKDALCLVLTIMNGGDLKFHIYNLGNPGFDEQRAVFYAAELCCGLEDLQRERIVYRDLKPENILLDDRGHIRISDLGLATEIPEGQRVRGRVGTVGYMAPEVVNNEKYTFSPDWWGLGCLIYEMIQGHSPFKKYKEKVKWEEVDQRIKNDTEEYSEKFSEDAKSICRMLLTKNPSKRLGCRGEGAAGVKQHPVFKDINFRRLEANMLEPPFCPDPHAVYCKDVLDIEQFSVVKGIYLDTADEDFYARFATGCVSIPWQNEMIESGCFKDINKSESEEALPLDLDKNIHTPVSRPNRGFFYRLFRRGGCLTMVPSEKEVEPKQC
Sequence of Aurora kinase B (Homo sapiens, UniProt Q96GD4, E161T) (Q96GD4 whole entry E161T): as the sequence (Q96GD4 whole entry) above, with E161T counted along it
Sequence of Activin receptor type-1B (Homo sapiens) (P36896 whole entry): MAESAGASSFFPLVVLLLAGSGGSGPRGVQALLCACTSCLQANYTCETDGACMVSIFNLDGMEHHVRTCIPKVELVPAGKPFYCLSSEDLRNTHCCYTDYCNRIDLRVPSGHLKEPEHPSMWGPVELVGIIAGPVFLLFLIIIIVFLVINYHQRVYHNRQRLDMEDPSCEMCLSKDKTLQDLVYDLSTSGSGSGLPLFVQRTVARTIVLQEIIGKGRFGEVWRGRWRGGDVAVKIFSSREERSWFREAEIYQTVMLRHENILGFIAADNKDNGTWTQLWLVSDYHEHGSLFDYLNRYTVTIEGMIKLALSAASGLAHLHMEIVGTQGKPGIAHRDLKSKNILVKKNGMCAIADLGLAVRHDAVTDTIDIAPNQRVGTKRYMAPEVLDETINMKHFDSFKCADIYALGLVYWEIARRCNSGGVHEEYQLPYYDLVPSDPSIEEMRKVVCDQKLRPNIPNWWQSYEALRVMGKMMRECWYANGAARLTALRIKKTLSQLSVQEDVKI
Sequence of MAP kinase-activated protein kinase 2 (Homo sapiens) (P49137 whole entry, looked up): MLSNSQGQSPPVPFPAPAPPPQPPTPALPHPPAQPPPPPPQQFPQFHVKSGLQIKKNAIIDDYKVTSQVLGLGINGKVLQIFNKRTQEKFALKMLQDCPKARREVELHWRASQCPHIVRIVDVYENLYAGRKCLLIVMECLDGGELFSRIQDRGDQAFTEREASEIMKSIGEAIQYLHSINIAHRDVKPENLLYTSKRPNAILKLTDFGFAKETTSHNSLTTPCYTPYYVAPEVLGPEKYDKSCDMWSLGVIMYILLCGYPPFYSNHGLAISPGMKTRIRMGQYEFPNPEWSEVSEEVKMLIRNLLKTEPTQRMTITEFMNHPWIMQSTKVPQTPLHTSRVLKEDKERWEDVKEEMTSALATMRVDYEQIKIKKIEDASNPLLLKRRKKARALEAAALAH

`CC(=O)N1CCN(C(=O)Cc2ccc(Nc3ncc(F)c(Nc4ccc(C(=O)Nc5ccccc5Cl)cc4)n3)cc2)CC1` gave an inhibition [1] of 11%, an IC50 [2] of 0.057 µM and an inhibition [3] of 46%. The inhibition [4] was 21%, the inhibition [5] was 43% and the inhibition [6] was 7%. It also gave an inhibition [7] of 11%, an IC50 [8] of 3.7 µM and an inhibition [9] of 16%. The IC50 [10] was 0.64 µM, the inhibition [11] was 28% and the inhibition [12] was 17%. The IC50 [13] was over 27 µM, the inhibition [14] was -1% and the inhibition [15] was 16%. The inhibition [16] was 33%, the inhibition [17] was 5% and the inhibition [18] was 11%. It also gave an inhibition [19] of 46%, an inhibition [20] of 11% and an inhibition [21] of 5%. It also gave an inhibition [22] of 18%, an IC50 [23] of 6.2 µM and an inhibition [24] of 13%. It also gave an inhibition [25] of 12%, an inhibition [26] of 3% and an inhibition [27] of 59%. It also gave an inhibition [28] of 9%, an inhibition [29] of 4% and an inhibition [30] of 15%.
